Converted amounts (≈) assume the structure as drawn.

For four compounds, MIC and Time results are on record in ChEMBL document CHEMBL2062467, “Design, synthesis, antimicrobial, anti-inflammatory and analgesic activity of novel isoxazolyl pyrimido[4,5-b]quinolines and isoxazolyl chromeno[2,3-d]pyrimidin-4-ones” (2012).

One experiment has as its system Fusarium oxysporum. Put plainly: Antifungal activity against Fusarium oxysporum after 72 to 96 hrs by agar cup method. The format is functional.
Conditions: not given
The method, boiled down: (§1)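 Agar cup assay on potato dextrose agar. Plates were spread with 0.5 mL of a one-week-old fungal spore suspension, and 6 mm cups were bored into the agar. Different concentrations of compound in acetone were added to the cups. Acetone and clotrimazole served as controls. Plates were held at room temperature for 72–96 h.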
In the case of `COc1ccc(/C=C/c2onc(C)c2-n2c(C)nc3nc4ccccc4cc3c2=O)cc1`, it took 10 µg/mL (≈ 23.6 µM) to inhibit growth (MIC).
Same read-out and setting: under `COc1ccc(/C=C/c2onc(C)c2N2CN=C3Oc4ccc(Br)cc4C=C3C2=O)cc1` stands 18 µg/mL (≈ 36.6 µM).
The same measure, in the same setting: under `COc1ccc(/C=C/c2onc(C)c2-n2c(C)nc3nc4ccc(Cl)cc4cc3c2=O)cc1` stands 11 µg/mL (≈ 24 µM); under `COc1ccc2c(c1)C=C1C(=O)N(c3c(C)noc3/C=C/c3ccccc3)CN=C1O2`, 12 µg/mL (≈ 29 µM).

The next experiment concerns Rhizoctonia solani. The experiment can be described thus: Antifungal activity against Rhizoctonia solani after 72 to 96 hrs by agar cup method. The format is functional.
Conditions: not given
The method, boiled down: as §1
As for `COc1ccc(/C=C/c2onc(C)c2-n2c(C)nc3nc4ccccc4cc3c2=O)cc1`, the lowest concentration to inhibit growth (MIC) was 14 µg/mL (≈ 33 µM).
The same measure, in the same setting: under `COc1ccc(/C=C/c2onc(C)c2N2CN=C3Oc4ccc(Br)cc4C=C3C2=O)cc1` stands 14 µg/mL (≈ 28.4 µM); under `COc1ccc(/C=C/c2onc(C)c2-n2c(C)nc3nc4ccc(Cl)cc4cc3c2=O)cc1`, 14 µg/mL (≈ 30.5 µM); under `COc1ccc2c(c1)C=C1C(=O)N(c3c(C)noc3/C=C/c3ccccc3)CN=C1O2`, 12 µg/mL (≈ 29 µM).

The subject of the next experiment is Bacillus subtilis. The experiment can be described thus: Antibacterial activity against Bacillus subtilis MTCC 441 after 24 hrs by broth dilution method. The settings on record: MTCC 441, 24 h. The format is functional. The method in brief:
(§2)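 Broth dilution MIC in autoclaved nutrient broth tubes. Test compound was dissolved in acetone, and 100 mg/mL (so in the source) was added to the first tube, then serially diluted across the tubes.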
For the compound `COc1ccc(/C=C/c2onc(C)c2-n2c(C)nc3nc4ccccc4cc3c2=O)cc1`, it took 18 µg/mL (≈ 42.4 µM) to inhibit growth (MIC).
Still for that read-out and setting: under `COc1ccc(/C=C/c2onc(C)c2N2CN=C3Oc4ccc(Br)cc4C=C3C2=O)cc1` stands 12 µg/mL (≈ 24.4 µM); under `COc1ccc(/C=C/c2onc(C)c2-n2c(C)nc3nc4ccc(Cl)cc4cc3c2=O)cc1`, 12 µg/mL (≈ 26.1 µM); under `COc1ccc2c(c1)C=C1C(=O)N(c3c(C)noc3/C=C/c3ccccc3)CN=C1O2`, 18 µg/mL (≈ 43.5 µM).

Another experiment relates to Pseudomonas aeruginosa. The experiment can be described thus: Antibacterial activity against Pseudomonas aeruginosa MTCC 741 after 24 hrs by broth dilution method. Type of experiment: functional. The settings on record: MTCC 741, 24 h. The method in brief:
as §2
Consider `COc1ccc(/C=C/c2onc(C)c2-n2c(C)nc3nc4ccccc4cc3c2=O)cc1`, for which the minimum inhibitory concentration (MIC) (as a rule, the smallest concentration in the dilution series that meets the test's criterion for growth inhibition) worked out at 22 µg/mL (≈ 51.8 µM).
On the same count and under the same terms, under `COc1ccc(/C=C/c2onc(C)c2N2CN=C3Oc4ccc(Br)cc4C=C3C2=O)cc1` stands 15 µg/mL (≈ 30.5 µM); under `COc1ccc(/C=C/c2onc(C)c2-n2c(C)nc3nc4ccc(Cl)cc4cc3c2=O)cc1`, 14 µg/mL (≈ 30.5 µM).
`COc1ccc2c(c1)C=C1C(=O)N(c3c(C)noc3/C=C/c3ccccc3)CN=C1O2`: inhibition of growth (MIC) required 24 µg/mL (≈ 58.1 µM).

The next experiment concerns Klebsiella aerogenes. Put plainly: Antibacterial activity against Klebsiella aerogenes MTCC 39 after 24 hrs by broth dilution method. The format is functional. The settings on record: MTCC 39, 24 h. The method, boiled down: as §2
A general note: In broth dilution the organism is exposed to a series of concentrations in liquid medium.
`COc1ccc(/C=C/c2onc(C)c2-n2c(C)nc3nc4ccccc4cc3c2=O)cc1` returned an MIC of 20 µg/mL (≈ 47.1 µM).
For the compound `COc1ccc(/C=C/c2onc(C)c2N2CN=C3Oc4ccc(Br)cc4C=C3C2=O)cc1`, the lowest concentration to inhibit growth (MIC) was 13 µg/mL (≈ 26.4 µM).
Still for that read-out and setting: the result for `COc1ccc(/C=C/c2onc(C)c2-n2c(C)nc3nc4ccc(Cl)cc4cc3c2=O)cc1` reads 11 µg/mL (≈ 24 µM); that for `COc1ccc2c(c1)C=C1C(=O)N(c3c(C)noc3/C=C/c3ccccc3)CN=C1O2`, 17 µg/mL (≈ 41.1 µM).

The subject of another experiment is Colletotrichum truncatum. Put plainly: Antifungal activity against Colletotrichum capsici after 72 to 96 hrs by agar cup method. Type of experiment: functional.
Conditions: not given
The method in brief:
as §1
For the compound `COc1ccc(/C=C/c2onc(C)c2-n2c(C)nc3nc4ccccc4cc3c2=O)cc1`, the minimum inhibitory concentration (MIC) was found to be 16 µg/mL (≈ 37.7 µM).
On the same count and under the same terms, the result for `COc1ccc(/C=C/c2onc(C)c2N2CN=C3Oc4ccc(Br)cc4C=C3C2=O)cc1` reads 12 µg/mL (≈ 24.4 µM).
Same read-out and setting: the result for `COc1ccc(/C=C/c2onc(C)c2-n2c(C)nc3nc4ccc(Cl)cc4cc3c2=O)cc1` reads 16 µg/mL (≈ 34.9 µM).
The same measure, in the same setting: the result for `COc1ccc2c(c1)C=C1C(=O)N(c3c(C)noc3/C=C/c3ccccc3)CN=C1O2` reads 17 µg/mL (≈ 41.1 µM).

The subject of the next experiment is Rattus norvegicus. The experiment can be described thus: Analgesic activity in Albino rat assessed as reaction time at 10 mg/kg, po after 2 hrs by Hot plate test. Type of experiment: functional.
Conditions: not given
The method, boiled down:
(§3)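 Hot plate test of central analgesia in rats, six per group, with a vehicle control group and an Indomethacin group (10 mg/kg po). Test compounds were given orally at 10 mg/kg. Reaction time was read at 0, 1 and 2 h. Values are the mean of six, ± S.E., also expressed as % increase over basal. Statistics used ANOVA/LSD; Dunnett's test vs control (P < 0.05).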
As for `COc1ccc(/C=C/c2onc(C)c2-n2c(C)nc3nc4ccccc4cc3c2=O)cc1`, the Time was 21.4 s.
Same read-out and setting: under `COc1ccc(/C=C/c2onc(C)c2N2CN=C3Oc4ccc(Br)cc4C=C3C2=O)cc1` stands 22.6 s; under `COc1ccc(/C=C/c2onc(C)c2-n2c(C)nc3nc4ccc(Cl)cc4cc3c2=O)cc1`, 22.6 s; under `COc1ccc2c(c1)C=C1C(=O)N(c3c(C)noc3/C=C/c3ccccc3)CN=C1O2`, 13.4 s.

In another experiment the test system is Staphylococcus aureus. The experiment can be described thus: Antibacterial activity against Staphylococcus aureus MTCC 96 after 24 hrs by broth dilution method. The settings on record: MTCC 96, 24 h. The format is functional. The method in brief:
as §2
In turn, `COc1ccc(/C=C/c2onc(C)c2-n2c(C)nc3nc4ccccc4cc3c2=O)cc1` gave a minimal inhibitory concentration (MIC) of 25 µg/mL (≈ 58.9 µM).
Same read-out and setting: under `COc1ccc(/C=C/c2onc(C)c2N2CN=C3Oc4ccc(Br)cc4C=C3C2=O)cc1` stands 8 µg/mL (≈ 16.2 µM); under `COc1ccc(/C=C/c2onc(C)c2-n2c(C)nc3nc4ccc(Cl)cc4cc3c2=O)cc1`, 13 µg/mL (≈ 28.3 µM); under `COc1ccc2c(c1)C=C1C(=O)N(c3c(C)noc3/C=C/c3ccccc3)CN=C1O2`, 22 µg/mL (≈ 53.2 µM).

In the next experiment the test system is Alternaria solani. Put plainly: Antifungal activity against Alternaria solani after 72 to 96 hrs by agar cup method. The format is functional.
Conditions: not given
The method, boiled down:
as §1
The compound `COc1ccc(/C=C/c2onc(C)c2-n2c(C)nc3nc4ccccc4cc3c2=O)cc1` registered an MIC of 16 µg/mL (≈ 37.7 µM).
Consider `COc1ccc(/C=C/c2onc(C)c2N2CN=C3Oc4ccc(Br)cc4C=C3C2=O)cc1`, for which the MIC is 12 µg/mL (≈ 24.4 µM).
The same measure, in the same setting: the result for `COc1ccc(/C=C/c2onc(C)c2-n2c(C)nc3nc4ccc(Cl)cc4cc3c2=O)cc1` reads 12 µg/mL (≈ 26.1 µM).
`COc1ccc2c(c1)C=C1C(=O)N(c3c(C)noc3/C=C/c3ccccc3)CN=C1O2`: the MIC is 18 µg/mL (≈ 43.5 µM).

System in a further experiment: not listed separately
The experiment can be described thus: Antifungal activity against Verticillium dahliae after 72 to 96 hrs by agar cup method.
Conditions: not given
The format is functional. The method in brief:
as §1
Take `COc1ccc(/C=C/c2onc(C)c2-n2c(C)nc3nc4ccccc4cc3c2=O)cc1`: the MIC was 14 µg/mL (≈ 33 µM).
As to `COc1ccc(/C=C/c2onc(C)c2N2CN=C3Oc4ccc(Br)cc4C=C3C2=O)cc1`, the MIC came out at 14 µg/mL (≈ 28.4 µM).
For `COc1ccc(/C=C/c2onc(C)c2-n2c(C)nc3nc4ccc(Cl)cc4cc3c2=O)cc1`, the lowest concentration to inhibit growth (MIC) was 13 µg/mL (≈ 28.3 µM).
Still for that read-out and setting: under `COc1ccc2c(c1)C=C1C(=O)N(c3c(C)noc3/C=C/c3ccccc3)CN=C1O2` stands 20 µg/mL (≈ 48.4 µM).

A further experiment relates to Rattus norvegicus. Put plainly: Analgesic activity in Albino rat assessed as reaction time at 10 mg/kg, po after 1 hr by Hot plate test. The format is functional.
Conditions: not given
The method, boiled down: as §3
Background: In hot-plate and tail-flick tests a longer latency is read as antinociception.
Turning to `COc1ccc(/C=C/c2onc(C)c2-n2c(C)nc3nc4ccccc4cc3c2=O)cc1`, the Time was 21.7 s.
The same measure, in the same setting: under `COc1ccc(/C=C/c2onc(C)c2N2CN=C3Oc4ccc(Br)cc4C=C3C2=O)cc1` stands 18.8 s; under `COc1ccc(/C=C/c2onc(C)c2-n2c(C)nc3nc4ccc(Cl)cc4cc3c2=O)cc1`, 25.1 s.
On the same count and under the same terms, under `COc1ccc2c(c1)C=C1C(=O)N(c3c(C)noc3/C=C/c3ccccc3)CN=C1O2` stands 21.3 s.

The next experiment relates to Chromobacterium violaceum. Put plainly: Antibacterial activity against Chromobacterium violaceum MTCC 2656 after 24 hrs by broth dilution method. The format is functional. The settings on record: MTCC 2656, 24 h. The method, boiled down: as §2
`COc1ccc(/C=C/c2onc(C)c2-n2c(C)nc3nc4ccccc4cc3c2=O)cc1` registered an MIC of 16 µg/mL (≈ 37.7 µM).
The same measure, in the same setting: under `COc1ccc(/C=C/c2onc(C)c2N2CN=C3Oc4ccc(Br)cc4C=C3C2=O)cc1` stands 10 µg/mL (≈ 20.3 µM).
Take `COc1ccc(/C=C/c2onc(C)c2-n2c(C)nc3nc4ccc(Cl)cc4cc3c2=O)cc1`: 14 µg/mL (≈ 30.5 µM) was the least that counted as inhibitory (MIC).
The same measure, in the same setting: the result for `COc1ccc2c(c1)C=C1C(=O)N(c3c(C)noc3/C=C/c3ccccc3)CN=C1O2` reads 18 µg/mL (≈ 43.5 µM).

The test system of the next experiment is Lysinibacillus sphaericus. The experiment can be described thus: Antibacterial activity against Bacillus sphaericus MTCC 511 after 24 hrs by broth dilution method. The settings on record: MTCC 511, 24 h. The format is functional. The method, boiled down: as §2
As to `COc1ccc(/C=C/c2onc(C)c2-n2c(C)nc3nc4ccccc4cc3c2=O)cc1`, it took 22 µg/mL (≈ 51.8 µM) to inhibit growth (MIC).
For `COc1ccc(/C=C/c2onc(C)c2N2CN=C3Oc4ccc(Br)cc4C=C3C2=O)cc1`, the lowest concentration to inhibit growth (MIC) was 10 µg/mL (≈ 20.3 µM).
In turn, `COc1ccc(/C=C/c2onc(C)c2-n2c(C)nc3nc4ccc(Cl)cc4cc3c2=O)cc1` displayed an MIC of 10 µg/mL (≈ 21.8 µM).
On the same count and under the same terms, under `COc1ccc2c(c1)C=C1C(=O)N(c3c(C)noc3/C=C/c3ccccc3)CN=C1O2` stands 12 µg/mL (≈ 29 µM).

The test system of another experiment is Pythium aphanidermatum. Put plainly: Antifungal activity against Pythium aphanidermatum after 72 to 96 hrs by agar cup method. Type of experiment: functional.
Conditions: not given
The method in brief: as §1
On to `COc1ccc(/C=C/c2onc(C)c2-n2c(C)nc3nc4ccccc4cc3c2=O)cc1`, for which the MIC is 18 µg/mL (≈ 42.4 µM).
`COc1ccc(/C=C/c2onc(C)c2N2CN=C3Oc4ccc(Br)cc4C=C3C2=O)cc1` showed a minimum inhibitory concentration (MIC) of 20 µg/mL (≈ 40.6 µM).
The same measure, in the same setting: the result for `COc1ccc(/C=C/c2onc(C)c2-n2c(C)nc3nc4ccc(Cl)cc4cc3c2=O)cc1` reads 17 µg/mL (≈ 37 µM).
`COc1ccc2c(c1)C=C1C(=O)N(c3c(C)noc3/C=C/c3ccccc3)CN=C1O2` had a minimum inhibitory concentration (MIC) of 23 µg/mL (≈ 55.6 µM).
